# Measurements: the RNAGym collection of RNA variant scans (doi:10.1126/science.aae0568)
# Fewer inactive variants are shown than the library holds.
# B1: tRNA (parent)
# chain: GUUCCGUUGGCGUAAUGGUAACGCGUCUCCCUCCUAAGGAGAAGACUGCGGGUUCGAGUCCCGUACGGAACG
# Variants of: B1
# Assay: yeast fitness relative to wild type (ratio to wild type); higher = fitter; tRNA-Arg(CCU), competitive growth, 37 C, YPD
# How it was run: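 Variants of the tRNA-Arg(CCU) gene were chemically synthesised with a 3% per-site mutation rate across 69 sites and placed at the native genomic locus in Saccharomyces cerevisiae. Six parallel replicates of the pooled strains were competed in YPD at 37°C for 24 hours, and gene amplicons from the start and end populations were read by 100-nucleotide paired-end sequencing. Darwinian fitness relative to wild type was derived from changes in genotype frequencies. Genotypes required ≥ 100 starting reads, and estimates < 0.5 were set to 0.5.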
row,Variant,yeast fitness
1,GUUCCGUUGGUGUAAUGGUAACGCGUCUCCCUCCUAAGGAAAAGACUGCGGGUUCGAGUCCCGUACGGAACG,0.902
2,GUUCCGUUGGUGUAAUGGUAACGCGUCUCCCUCCUAAGGAGAAGACUGCGGGUUCAAGUCCGGUACGGAACG,≤ 0.5
3,GUUCCGUUGGUGUAAUGGUAACGCGUCUCCCUCCUAAGGAGAAGACUGCGGGUUCAAGUCCAGUACGGAACG,0.567
4,GUUCCGUUGGUAUAAUGGUAACGCGUCUCCCUCCUAAGGAGAAGACUGCGCGUUCGAGUCCUGUACGGAACG,≤ 0.5
5,GUUCCGUUGGUGUAAUGGUAACGCGUCUCCUUCCCAAGGAGAAGACUGCGGGUUCGAGUCCCGUACGGUACG,≤ 0.5
6,GUUCCGUUGGUGUAAUGGUAACGCGUCUCCCUCCUAAGGAAAAGACUGCGGGUUCGAGUGCCGUGCGGAACG,0.624
7,GUUCCGUUGGUGUAAUGAUAACGCGUCUCCCUCCUUAGGAGAAGACUCUGGGUUCGAGUCCCGUACGGAACG,0.558
8,GUUCCGUUGGUGUAAUGGGAACGCGUCUCCCUCUUAAGGAGAAGACUGCGGGUUCAAGUCCCGUACGGAACG,≤ 0.5
9,GUUCCGUUGGUGUAAUGGUAACGCGUCUCCCUCCUAAGGAGAAGACUGCGGGUUCGAUUCACGUACGGAACG,≤ 0.5
10,GUUCCGUUGGUGUAAUGGUAACGCGUCUCCCUCCUAAGGAGAAGACUGCGGGUUCGAGUCUCGUCCGGAACG,≤ 0.5
11,GUUCCGUUGGUGUAAUGGUAACCCGUAUCCCUCCUAAGGAGAAGACUGCGGGUUCGAGUCCCGUACGGUACG,≤ 0.5
12,GUUCCGUUGGUGUAACGGUAACACGUCUCCCUCCUCAGGAGAAGACUGCGGGUUCGAGUCCCGUACGGAACG,≤ 0.5
13,GUUCCGUUGGUGUAAUGGUAACGCGUCUCCCUCCUAAGGAGAAGACUGCGGGUUCGAGUCCCGUACGUAACG,0.898
14,GUUCCGUUGGUGUAAUGGUAACGCGUCUCCCUCCUAAGGAGAAGACUGCGGGUUCGAGUCCCGUACGCAACG,0.814
15,GUUCCGUUGGUGUAAUGGGAACGCGUCUCCCUCCUAAGGAGAAGACUGCGGGUUCGAGUCCCGUACGGAACG,0.962
16,GUUCCGUUGGUGUAAUGGUAACGCGUCUCCCUCCUAAGAAGAAGACUGCGGGUUCGAGUCCCGUACGGAACG,0.947
17,GUUCCGUUGGUGUAAUGGUAACGCGUCUCCCUCCUAAGUAGAAGACUGCGGGUUCGAGUCCCGUACGGAACG,0.835
18,GUUCCGUUGGUGUAAUGGUAACGCGUCUCCCUUCUGAGAAGAAAACUGCGGGUUCGAGUCCCGUACGGAACG,≤ 0.5
19,GUUCCGUUGGUGUAAUGCUAACGCGUCUCCUUCCUAAGGAGAAGACUGCGGGUUCGAGUCCUGUACGGAACG,≤ 0.5
20,GUUCCGUUGGUGUAAUGGUAACGCGUCUCCCUCCUAAGCAGAAGACUGCGGGUUCGAGUCCCGUACGCAACG,≤ 0.5
21,GUUCCGUUGGUGUAAUGGUAACGCGUCUCCCUCCUAAGGAGAAGAGUGCGGGUUCGAGUCUCGUACGGAACG,0.596
22,GUUCCGUUGGUGCAAUGGUAACGAGUCUCCCUCCUAAGGAGACGACUGCCGGUUCGAGUGCCGUACGGAUCG,0.567
23,GUUCCGUUGGUGUAAUGGUAACGCGUCUCCCUCCUAAGGAGAAGACUGUGGGUUCAAGUCCCGUCCGGAACG,≤ 0.5
24,GUUCCGUUGGUGUAAAGGUAACGCGUCUCCCUCCUAAGGAGAAGACUGCGGGUCCGAGUCCCGUACGGAACG,≤ 0.5
25,GUUCCGUUGGUGUAAUGGUAACGCGUCUCCCUCCUAAGGAGAAGACUGCGGGUUCGAGUCCCGUAGGGUACG,0.555

row,Variant,yeast fitness
1,GUUCCGUUGGUGGAAUGGAAAGGCAUCUCCCUCCUAAGGAGAAGACUGCGGGUUCGAGUCCCGUCCGGAACG,≤ 0.5
2,GUUCCGUUGGUCUAAUGGUAACGCGUCUCCCUCCUAAGGAGAAGACUGCGGGUUCGAGUCCCGUACGGAACG,0.75
3,GUUCCGUUGGUGUAAUGGUAACGCGUCUCCCUGCUAUGGAGAAGACUGCGGGUUCGAGUCCCGUACGGAACG,≤ 0.5
4,GUUCCGUUGGUGUAAUGGUAACGCGUCUCCCUCCUAAGGAGAAGACUGAGGGUUCGCGUCCCGUACGGAACG,≤ 0.5
5,GUUCCGUUGGUGUAAUGGUAACGCGUCUCCCUCCUAAGGAGAAGAGUGCGAGUUUGAGUCCCUUACGGAACG,≤ 0.5
6,GUUCCGUUGGUGUAAUGCUAACGCGUCUCCUUCCUAAGGAGAAGACUGCGGGUUCGAGUCCCGUACGGAACG,≤ 0.5
7,GUUCCGUUGGUGUAAUGGAAACGCGUCUGCCUCCUAAGGAGAAGACUGCGGGUUCGAGUCCCGUACGGAACG,0.704
8,GUUCCGUUGGUGUAAUGGUAACGCGUCUCCCUCCUAAGGAGAAAACUGCAGGUUCGAGUCCCGUAGGGAACG,0.511
9,GUUCCGUUGGUGUAAUGGUAACACGUCUCCCUCCCAAGGAGAAGACUGCGGGUUCGAGUCCCGUACGGAACG,0.573
10,GUUCCGUUGGUGUAAUGGUAACGCGUCUCCCUCCUAAGGAGAAGACUGCGGGUUAGAGUCCCGUAAGGAACG,≤ 0.5
11,GUUCCGUUGGUGUAAUGGUAACGCGUCUCCCUCCUAAGGAGAAGACUGCGGAUUCGAGUACCGUACGGAACG,0.593
12,GUUCCGUUGGUGUAAUGGUAACGCGUCUCCCUCCUAAGGAGAAGACUGCGGGUUCGAGUCCCGUACGCUACG,0.54
13,GUUCCGUUGGUGCAAUGGUCAGGCGUCUCCCUCCUAAGGAGAAGACUGCGGGUUCGAGUCCCGUACGGAACG,≤ 0.5
14,GUUCCGUUGGUGUAAUCGUAACGCGUCUCCCUCCUAAGGAGAAGACUGCGGGUUCGAGUCCUGUACGGUACG,0.567
15,GUUCCGUUGGUGUAAUAGUAACGCGUCUACCUCCUAAGGAGAAGACUGCGGGUUCGAGUCCCGUACGGAACG,≤ 0.5
16,GUUCCGUUGGUGGAAUGGAAAGGCAUCUCCCUCCUAAGGAGAAGACUGCGGGUUCGAGUCACGUACGGAACG,≤ 0.5
17,GUUCCGUUGGUGUAAUGGUAACGCGUCUCCCUCCUAAGGAGAAGACUGCGGGUUCGAGUCCCAUACGGAACG,0.903
18,GUUCCGUUGGUGUAAUGCUAGCGCGUCUCCCUCCUAAGGAGAAGACUGCGGGUUCGAGUCCCGUACGGAACG,0.571
19,GUUCCGUUGGUGCAAUGGUAACGCGUCUCUCUCCUAAGGAGAGGACUGCGGGUUCGAGUCCCGUACGGAACG,≤ 0.5
20,GUUCCGUUGGUGUAAUGGCAACGCGUCUCCCUCCUAAGGAGAAGACUGCGGGUUCGAGUCGCGUCCGGAACG,≤ 0.5
21,GUUCCGUUGGUGUAAUGGCAACACAUCUCCCUCCUAAGGAGAAGACUGCGGGUUUGAGUCCCGUACGGAACG,0.537
22,GUUCCGUUGGUGUAAUGGCAACGCGUGUCCCUCCUAAGGAGAAGACUGCGGGUUCGAGUCCCGUACGGAACG,0.66
23,GUUCCGUUGGUGUAAUGGUAACGCGUCUCCCUCCUAAGGAGAAGACUGCGGGUUUGAGCCCCGUCCGGAACG,≤ 0.5
24,GUUCCGUUGGUGUAAUAGUAACGCGUCUCCCUCCUAAGGCGAAGACUGCGGGUUCGAGUCCCGUACGGAACG,≤ 0.5
25,GUUCCGUUGGUGUAACGGUAACGUGUCUCCCUCCUAAGGAGAAGACUGCGGGUUCGAGUCCCGUACGGAACG,0.591

row,Variant,yeast fitness
1,GUUCCGUUGGUGUAAUGGUAACGCGUCUCCCUCCUAAGGAGAAGACUGGGGGUUCGAGUCCUGUACGGAACG,≤ 0.5
2,GUUCCGUUGGUGUAAUGGUAACGCGUCUCCCUCAUAAGGAGAAGACUGCGGGUUCGAGUCCCGUACGGAACG,0.758
3,GUUCCGUUGGUGUAAUGGUAACGCGUCUCCCUCCUAAGGAGAAGACUGCGGGUUCGAGUCCCGUAUGGGACG,0.639
4,GUUCCGUUGGUGUAAUGGUAACGCGUCUCCCUCCUAAGGAGAAAACUGUGGGUUCGAGUCCCGUACGGAACG,0.81
5,GUUCCGUUGGUGUAAUGGAAACGCGUCUCCCUUCUAAGGACAAGCCUGCGGGUUCGAGUCCCGUACGGAACG,≤ 0.5
6,GUUCCGUUGGUAUAAUGGUAACGCGUCUCCUUCCUAAGGAGAAGACUGCGGGUUCGAGUCCCGUACGGAACG,0.532
7,GUUCCGUUGGUGUAAUGGUAACGCGUCUCCCUCCUAAGGAGAAGACUGCGGGUUCGACUCUCGUACGGAACG,0.65
8,GUUCCGUUGGUGUAAUGGUAACGCGUCUCCUUCCUAAGGAGAAGACUGCGGGUUCGAGUCCCGAACGGAGCG,≤ 0.5
9,GUUCCGUUGGUGUAAUGGUAACGCGUCUCCCUCCUAAGGAGAAGAUUGCGGGUUCGAGUCCCGUUCGGUACG,0.54
10,GUUCCGUUGGUGUAAUGAUAACGCGUCUCCCUCCUAAGGAGAAGACUACGGGUUCGAGUCCCGUACCGAACG,≤ 0.5
11,GUUCCGUUGGUGUAAUGGUAACGCGUCUCCCUCCUAAGGAGAAGACUGCGGAUUCGAGUCCCGUUCGGAACG,0.567
12,GUUCCGUUGGUGUAAUGGAAACGCGUCUCCCUCCUAAGGAGAUGACUGCGGGUUCGAGACCCAUACGGAACG,≤ 0.5
13,GUUCCGUUGGUGUAAUCGUAUCGCGUCUCCCUCCUAAGGAGAAGACUGCGGGUUCAAGUCCCGUACGGAACG,≤ 0.5
14,GUUCCGUUGGUGUAAUGGUAACGCGUCUCCCUCCUAAGGAGAAGACUGCGGGUUUGAGUCCCGUACGGAACG,0.8
15,GUUCCGUUGGUGUAAUGGUAACGCGUCUCCCUCCUAAGGAGAAGACUGCGGGUUAGAGUCCCGUACGGAACG,0.678
16,GUUCCGUUGGUGUAAUCGUAACGCGUCUCCCACCUAAGGAGAAGAAUGCGGGUUCGAGUCCCGUACGGAACG,≤ 0.5
17,GUUCCGUUGGUGUAAUGGUAACCCGUCUCCCUCCUAAGGAAAAGACUGCGGGUUCGAGUCCAGUACGGAACG,≤ 0.5
18,GUUCCGUUGGUGUAAUGGUAACGCGUCUCCCUCGUAAGGAGAAGACUGCGGGUUCGAGUCCCGUACGGCACG,0.535
19,GUUCCGUUGGUGGAAUGGAAAGGCAUCUCCCUCCUAAGGAGAAGACUACGGGUUCGAGUCCCGUACGGUACG,≤ 0.5
20,GUUCCGUUGGUGUAAUGGCAACGCGUCUCCAUCCUAAGGAGAAGACUGCUGGUUCGAGUCCGGUACGGAACG,≤ 0.5
21,GUUCCGUUGGUGCAAUGGUAACGAGUCUCCCUCCUAAGGAGACGACUGCCGGUUCGAGUCCCGUACGGAACG,≤ 0.5
22,GUUCCGUUGGUGAAAUGGUAACGCGUCUCCCUCCUAAGGAAAAGUCUGCGGGUUCGAUUACCGUACGGAACG,≤ 0.5
23,GUUCCGUUGGUGAAAUGGUAACGCGUCUCUCUCCUAACGAGAAGACUGAGGGUUCGAGUCCCGUACGGAACG,≤ 0.5
24,GUUCCGUUGGUGUAAUGAUAACGCGUCUCCCUCCUUAGGAGAAGACUGCGGGUUCGAGUCCCGUACGGAACG,≤ 0.5
25,GUUCCGUUGGUGUAAUGCUAACGCGUCUCCCUCCUAAGGCGAAGACUGCGGGUUCGAGUCCCAUACGGAACG,≤ 0.5
